What was measured:
Nucleic Acid [1] = test: Ratio of drug level in hypothalamus to cerebellum in rat after 120 mins; type: ADME, tissue-based; settings: in vivo, 2 h
How it was run: (§1)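 Rats, 3 per group, given ¹⁸F tracer (10–100 μCi, 0.2 ml sterile water with 1 mg/mL BSA) into the femoral vein under isoflurane. Brain regions, including hypothalamus, striatum and cerebellum, dissected, weighed and counted. % dose/g calculated against a 1% diluted aliquot of the dose. Region/cerebellum ratio is region %dose/g divided by cerebellum %dose/g. SD of the ratio propagated from both means and SDs.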

Lung [2] = test: Biodistribution in iv dosed rat lungs after 30 mins; type: ADME, organism-based; settings: in vivo, 0.5 h
How it was run: (§2)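 [18F]-labeled tracer was given to rats under isoflurane anesthesia: 0.2 ml sterile water with 1 mg/mL BSA and 10–100 μCi, into the femoral vein. Three rats per group. Animals were killed by cervical dislocation under anesthesia at the stated time. Organs were removed, weighed and counted. Uptake was calculated as percent dose against a 1% aliquot of the injected dose counted alongside.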

Brain [3] = test: Biodistribution in iv dosed rat brain after 30 mins; type: ADME, organism-based; settings: in vivo, 0.5 h; how it was run: as §2
Nucleic Acid [4] = test: Ratio of drug level in hypothalamus to cerebellum in rat after 30 mins; type: ADME, tissue-based; settings: in vivo, 0.5 h; how it was run: as §1
Zone of skin [5] = test: Biodistribution in iv dosed rat skin after 2 mins; type: ADME, organism-based; settings: in vivo
Zone of skin [6] = test: Biodistribution in iv dosed rat skin after 30 mins; type: ADME, organism-based; settings: in vivo, 0.5 h
How it was run: (§3)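 Rats, 3 per group, under isoflurane. ¹⁸F tracer (10–100 μCi) in 0.2 ml sterile water with 1 mg/mL BSA injected into the femoral vein. Killed by cervical dislocation under anesthesia at the stated time. Organs removed, weighed and counted. % dose/organ calculated against counts of a 1% diluted aliquot of the injected dose.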

Zone of skin [7] = test: Biodistribution in iv dosed rat skin after 60 mins; type: ADME, organism-based; settings: in vivo, 1 h
Zone of skin [8] = test: Biodistribution in iv dosed rat skin after 240 mins; type: ADME, organism-based; settings: in vivo, 4 h
Blood [9] = test: Biodistribution in iv dosed rat blood after 2 mins; type: ADME, organism-based; settings: in vivo; how it was run: as §2
Blood [10] = test: Biodistribution in iv dosed rat blood after 120 mins; type: ADME, organism-based; settings: in vivo, 2 h; how it was run: as §2
Blood [11] = test: Biodistribution in iv dosed rat blood after 240 mins; type: ADME, organism-based; settings: in vivo, 4 h; how it was run: as §2
Heart [12] = test: Biodistribution in iv dosed rat heart after 2 mins; type: ADME, organism-based; settings: in vivo; how it was run: as §2
Heart [13] = test: Biodistribution in iv dosed rat heart after 30 mins; type: ADME, organism-based; settings: in vivo, 0.5 h; how it was run: as §2
Heart [14] = test: Biodistribution in iv dosed rat heart after 60 mins; type: ADME, organism-based; settings: in vivo, 1 h; how it was run: as §2
Heart [15] = test: Biodistribution in iv dosed rat heart after 120 mins; type: ADME, organism-based; settings: in vivo, 2 h; how it was run: as §2
Heart [16] = test: Biodistribution in iv dosed rat heart after 240 mins; type: ADME, organism-based; settings: in vivo, 4 h; how it was run: as §2
Lung [17] = test: Biodistribution in iv dosed rat lungs after 2 mins; type: ADME, organism-based; settings: in vivo; how it was run: as §2
Lung [18] = test: Biodistribution in iv dosed rat lungs after 60 mins; type: ADME, organism-based; settings: in vivo, 1 h; how it was run: as §2
Liver [19] = test: Biodistribution in iv dosed rat liver after 2 mins; type: ADME, organism-based; settings: in vivo; how it was run: as §2
Liver [20] = test: Biodistribution in iv dosed rat liver after 120 mins; type: ADME, organism-based; settings: in vivo, 2 h; how it was run: as §2
Liver [21] = test: Biodistribution in iv dosed rat liver after 240 mins; type: ADME, organism-based; settings: in vivo, 4 h; how it was run: as §2
Spleen [22] = test: Biodistribution in iv dosed rat spleen after 2 mins; type: ADME, organism-based; settings: in vivo
Spleen [23] = test: Biodistribution in iv dosed rat spleen after 30 mins; type: ADME, organism-based; settings: in vivo, 0.5 h; how it was run: as §3
Spleen [24] = test: Biodistribution in iv dosed rat spleen after 60 mins; type: ADME, organism-based; settings: in vivo, 1 h
Spleen [25] = test: Biodistribution in iv dosed rat spleen after 120 mins; type: ADME, organism-based; settings: in vivo, 2 h; how it was run: as §3
Spleen [26] = test: Biodistribution in iv dosed rat spleen after 240 mins; type: ADME, organism-based; settings: in vivo, 4 h
Kidney [27] = test: Biodistribution in iv dosed rat kidney after 2 mins; type: ADME, organism-based; settings: in vivo; how it was run: as §2
Kidney [28] = test: Biodistribution in iv dosed rat kidney after 30 mins; type: ADME, organism-based; settings: in vivo, 0.5 h; how it was run: as §2
Kidney [29] = test: Biodistribution in iv dosed rat kidney after 60 mins; type: ADME, organism-based; settings: in vivo, 1 h; how it was run: as §2
Kidney [30] = test: Biodistribution in iv dosed rat kidney after 120 mins; type: ADME, organism-based; settings: in vivo, 2 h; how it was run: as §2
Kidney [31] = test: Biodistribution in iv dosed rat kidney after 240 mins; type: ADME, organism-based; settings: in vivo, 4 h; how it was run: as §2
Muscle tissue [32] = test: Biodistribution in iv dosed rat muscle after 30 mins; type: ADME, organism-based; settings: in vivo, 0.5 h; how it was run: as §2
Muscle tissue [33] = test: Biodistribution in iv dosed rat muscle after 60 mins; type: ADME, organism-based; settings: in vivo, 1 h; how it was run: as §2
Muscle tissue [34] = test: Biodistribution in iv dosed rat muscle after 120 mins; type: ADME, organism-based; settings: in vivo, 2 h; how it was run: as §2
Muscle tissue [35] = test: Biodistribution in iv dosed rat muscle after 240 mins; type: ADME, organism-based; settings: in vivo, 4 h; how it was run: as §2
Bone [36] = test: Biodistribution in iv dosed rat bone after 2 mins; type: ADME, organism-based, Bone element; settings: in vivo; how it was run: as §2
Bone [37] = test: Biodistribution in iv dosed rat bone after 30 mins; type: ADME, organism-based, Bone element; settings: in vivo, 0.5 h; how it was run: as §2
Bone [38] = test: Biodistribution in iv dosed rat bone after 60 mins; type: ADME, organism-based, Bone element; settings: in vivo, 1 h; how it was run: as §2
Bone [39] = test: Biodistribution in iv dosed rat bone after 120 mins; type: ADME, organism-based, Bone element; settings: in vivo, 2 h; how it was run: as §2
Bone [40] = test: Biodistribution in iv dosed rat bone after 240 mins; type: ADME, organism-based, Bone element; settings: in vivo, 4 h; how it was run: as §2
Brain [41] = test: Biodistribution in iv dosed rat brain after 2 mins; type: ADME, organism-based; settings: in vivo; how it was run: as §2
Brain [42] = test: Biodistribution in iv dosed rat brain after 60 mins; type: ADME, organism-based; settings: in vivo, 1 h; how it was run: as §2
Brain [43] = test: Biodistribution in iv dosed rat brain after 240 mins; type: ADME, organism-based; settings: in vivo, 4 h; how it was run: as §2
Striatum [44] = test: Biodistribution in iv dosed rat striatum assessed as radioactivity after 2 mins; type: ADME, organism-based; settings: in vivo
Striatum [45] = test: Biodistribution in iv dosed rat striatum assessed as radioactivity after 60 mins; type: ADME, organism-based; settings: in vivo, 1 h
Striatum [46] = test: Biodistribution in iv dosed rat striatum assessed as radioactivity after 120 mins; type: ADME, organism-based; settings: in vivo, 2 h
Striatum [47] = test: Biodistribution in iv dosed rat striatum assessed as radioactivity after 240 mins; type: ADME, organism-based; settings: in vivo, 4 h
Nucleic Acid [48] = test: Ratio of drug level in hypothalamus to cerebellum in rat after 2 mins; type: ADME, tissue-based; settings: in vivo
Nucleic Acid [49] = test: Ratio of drug level in hypothalamus to cerebellum in rat assessed as radioactivity after 60 mins; type: ADME, tissue-based; settings: in vivo, 1 h
Nucleic Acid [50] = test: Ratio of drug level in hypothalamus to cerebellum in rat assessed as radioactivity after 240 mins; type: ADME, tissue-based; settings: in vivo, 4 h
Nucleic Acid [51] = test: Ratio of drug level in hippocampus to cerebellum in rat assessed as radioactivity after 60 mins; type: ADME, tissue-based; settings: in vivo, 1 h
Nucleic Acid [52] = test: Ratio of drug level in hippocampus to cerebellum in rat assessed as radioactivity after 120 mins; type: ADME, tissue-based; settings: in vivo, 2 h
How it was run: (§4)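 Groups of three normal rats under isoflurane received the [18F] tracer (10–100 μCi in 0.2 ml sterile water containing 1 mg/mL BSA) into the femoral vein. They were killed by cervical dislocation under anesthesia at the stated time. Cortex, striatum, hippocampus, hypothalamus and cerebellum were dissected, weighed and gamma-counted. %dose/g was set against a 100-fold diluted dose aliquot, and each region was divided by cerebellum.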

Nucleic Acid [53] = test: Ratio of drug level in hippocampus to cerebellum in rat assessed as radioactivity after 240 mins; type: ADME, tissue-based; settings: in vivo, 4 h
Nucleic Acid [54] = test: Ratio of drug level in cortex to cerebellum in rat assessed as radioactivity after 2 mins; type: ADME, tissue-based; settings: in vivo
Nucleic Acid [55] = test: Ratio of drug level in cortex to cerebellum in rat assessed as radioactivity after 30 mins; type: ADME, tissue-based; settings: in vivo, 0.5 h; how it was run: as §4
Nucleic Acid [56] = test: Ratio of drug level in cortex to cerebellum in rat assessed as radioactivity after 60 mins; type: ADME, tissue-based; settings: in vivo, 1 h
Nucleic Acid [57] = test: Ratio of drug level in cortex to cerebellum in rat assessed as radioactivity after 240 mins; type: ADME, tissue-based; settings: in vivo, 4 h
Nucleic Acid [58] = test: Ratio of drug level in striatum to cerebellum in rat assessed as radioactivity after 60 mins; type: ADME, tissue-based; settings: in vivo, 1 h
Nucleic Acid [59] = test: Ratio of drug level in striatum to cerebellum in rat assessed as radioactivity after 120 mins; type: ADME, tissue-based; settings: in vivo, 2 h; how it was run: as §4
Nucleic Acid [60] = test: Ratio of drug level in striatum to cerebellum in rat assessed as radioactivity after 240 mins; type: ADME, tissue-based; settings: in vivo, 4 h
Lung [61] = test: Biodistribution in iv dosed rat lungs after 120 mins; type: ADME, organism-based; settings: in vivo, 2 h; how it was run: as §2
Lung [62] = test: Biodistribution in iv dosed rat lungs after 240 mins; type: ADME, organism-based; settings: in vivo, 4 h; how it was run: as §2
[63] = Partition coefficient, log P at pH 7.4; type: physicochemical; settings: octanol/water

CN(C)Cc1cc(OCC[18F])ccc1Sc1ccc(Br)cc1N
Ratio (Nucleic Acid [1]): 3.7
Drug uptake (Lung [2]): 4.63 %ID
Drug uptake (Brain [3]): 1.88 %ID
Ratio (Nucleic Acid [4]): 2.04
Drug uptake (Zone of skin [5]): 5.3 %ID
Drug uptake (Zone of skin [6]): 7.06 %ID
Drug uptake (Zone of skin [7]): 7.86 %ID
Drug uptake (Zone of skin [8]): 6.79 %ID
Drug uptake (Blood [9]): 4.67 %ID
Drug uptake (Blood [10]): 6.19 %ID
Drug uptake (Blood [11]): 5.21 %ID
Drug uptake (Heart [12]): 1.38 %ID
Drug uptake (Heart [13]): 0.23 %ID
Drug uptake (Heart [14]): 0.21 %ID
Drug uptake (Heart [15]): 0.19 %ID
Drug uptake (Heart [16]): 0.12 %ID
Drug uptake (Lung [17]): 10.3 %ID
Drug uptake (Lung [18]): 3.44 %ID
Drug uptake (Liver [19]): 11.1 %ID
Drug uptake (Liver [20]): 2.85 %ID
Drug uptake (Liver [21]): 2.13 %ID
Drug uptake (Spleen [22]): 1.05 %ID
Drug uptake (Spleen [23]): 0.7 %ID
Drug uptake (Spleen [24]): 0.68 %ID
Drug uptake (Spleen [25]): 0.54 %ID
Drug uptake (Spleen [26]): 0.39 %ID
Drug uptake (Kidney [27]): 5.33 %ID
Drug uptake (Kidney [28]): 2.85 %ID
Drug uptake (Kidney [29]): 2.44 %ID
Drug uptake (Kidney [30]): 2 %ID
Drug uptake (Kidney [31]): 1.53 %ID
Drug uptake (Muscle tissue [32]): 15.9 %ID
Drug uptake (Muscle tissue [33]): 15.5 %ID
Drug uptake (Muscle tissue [34]): 10.2 %ID
Drug uptake (Muscle tissue [35]): 8.37 %ID
Drug uptake (Bone [36]): 9.88 %ID
Drug uptake (Bone [37]): 8.17 %ID
Drug uptake (Bone [38]): 8.53 %ID
Drug uptake (Bone [39]): 9.3 %ID
Drug uptake (Bone [40]): 12.5 %ID
Drug uptake (Brain [41]): 2.05 %ID
Drug uptake (Brain [42]): 1.92 %ID
Drug uptake (Brain [43]): 1.57 %ID
Drug uptake (Striatum [44]): 1.02 % ID/g
Drug uptake (Striatum [45]): 1.27 % ID/g
Drug uptake (Striatum [46]): 1.37 % ID/g
Drug uptake (Striatum [47]): 0.98 % ID/g
Ratio (Nucleic Acid [48]): 0.95
Ratio (Nucleic Acid [49]): 2.97
Ratio (Nucleic Acid [50]): 4.26
Ratio (Nucleic Acid [51]): 2.21
Ratio (Nucleic Acid [52]): 2.23
Ratio (Nucleic Acid [53]): 2.99
Ratio (Nucleic Acid [54]): 1.45
Ratio (Nucleic Acid [55]): 1.95
Ratio (Nucleic Acid [56]): 2.41
Ratio (Nucleic Acid [57]): 3.21
Ratio (Nucleic Acid [58]): 2.76
Ratio (Nucleic Acid [59]): 2.84
Ratio (Nucleic Acid [60]): 3.84
Drug uptake (Lung [61]): 2.98 %ID
Drug uptake (Lung [62]): 2.1 %ID
logD [63]: 2.52

Source: ChEMBL document CHEMBL1138354, “2-(2'-((dimethylamino)methyl)-4'-(fluoroalkoxy)-phenylthio)benzenamine derivatives as serotonin transporter imaging agents” (J Med Chem, 2007)
